Results taken from ChEMBL document CHEMBL2086366, “Chemical optimization of new ligands of the low-density lipoprotein receptor as potential vectors for central nervous system targeting” (J Med Chem, 2012).
*1 amine or outer side, *2 acyl side, *3 side chain or, on linkers, in order; H or OH if unused. Where a SMILES comes first, the peptide text is derived from it. Bridges are numbered along the chain shown (N, C = ends). [ ]: non-standard residue; d: D form. X1 = CSCC[C@@H](C(=O)[*:2])N(C[C@@H](CS[*:3])NC(C)=O)[*:1]

What was measured:
[1] = target: Low-density lipoprotein receptor (Homo sapiens) (UniProt P01130); assay: Displacement of S-tagged Ac-[cMPRLRGC]c-NH2 from human DsRed2-fused LDLR expressed in CHO cells at 10 uM after 1 hr by FRET assay; type: cell-based
Outline: (§1)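 CHO cells stably expressing hLDLR-DsRed2 (Ham-F12, 5% FBS, Geneticin) at 800 000 cells/well were incubated in triplicate with S-tagged reference peptide (10 μM) plus test peptide (10 μM) in Ham-F12/1% BSA, 1 h, 37 °C. Scrambled and untagged peptide controls were included; values are means of at least three points.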

[2] = target: Low-density lipoprotein receptor (Homo sapiens) (UniProt P01130); assay: Displacement of S-tagged Ac-DSGL[CMPRLRGC]cDPR-NH2 from human DsRed2-fused LDLR expressed in CHO cells at 10 uM after 1 hr by FRET assay; type: cell-based; outline: as §1

Chain of Low-density lipoprotein receptor (Homo sapiens) (P01130 whole entry, the tested form may be a part): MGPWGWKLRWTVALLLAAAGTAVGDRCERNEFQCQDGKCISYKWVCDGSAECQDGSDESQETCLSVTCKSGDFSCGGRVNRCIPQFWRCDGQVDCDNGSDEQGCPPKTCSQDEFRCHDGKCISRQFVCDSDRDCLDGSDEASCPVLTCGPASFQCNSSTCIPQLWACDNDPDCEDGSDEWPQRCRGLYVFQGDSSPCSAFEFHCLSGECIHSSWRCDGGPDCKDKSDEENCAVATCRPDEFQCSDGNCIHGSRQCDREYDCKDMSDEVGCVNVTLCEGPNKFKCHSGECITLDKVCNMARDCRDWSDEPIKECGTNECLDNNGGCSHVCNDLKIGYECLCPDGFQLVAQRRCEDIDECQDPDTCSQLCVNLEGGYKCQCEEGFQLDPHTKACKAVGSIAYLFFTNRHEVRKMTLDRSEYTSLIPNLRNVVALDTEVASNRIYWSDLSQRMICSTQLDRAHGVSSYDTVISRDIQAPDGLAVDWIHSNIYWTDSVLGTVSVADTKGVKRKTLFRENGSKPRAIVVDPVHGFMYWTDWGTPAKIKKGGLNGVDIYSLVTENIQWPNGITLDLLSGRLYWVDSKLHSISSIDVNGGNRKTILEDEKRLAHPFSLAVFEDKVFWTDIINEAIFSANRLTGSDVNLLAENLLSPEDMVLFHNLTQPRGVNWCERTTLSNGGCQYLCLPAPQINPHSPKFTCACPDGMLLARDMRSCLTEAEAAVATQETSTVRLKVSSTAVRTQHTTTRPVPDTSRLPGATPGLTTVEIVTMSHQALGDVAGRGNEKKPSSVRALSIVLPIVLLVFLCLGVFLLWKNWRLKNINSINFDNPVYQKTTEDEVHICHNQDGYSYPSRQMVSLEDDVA

| Compound | inhibition [1] [%] | inhibition [2] [%] |
| --- | --- | --- |
| CSCC[C@@H]1NC[C@H](NC(C)=O)CSSC[C@@H](C(N)=O)NC(=O)CNC(=O)[C@H](CCCNC(=N)N)NC(=O)[C@H](CC(C)C)NC(=O)[C@H](CCCNC(=N)N)NC(=O)[C@@H]2CCCN2C1=O (H-[X1]PRLRGC-NH2; disulfide 1-7) | 37 |  |
| Ac-DSGLCMPRLRGADPR-NH2 |  | 0 |
| CSCC[C@@H]1NC(=O)[C@@H](NC(=O)[C@H](CC(C)C)NC(=O)CNC(=O)[C@H](CO)NC(=O)[C@H](CC(=O)O)NC(C)=O)CSSC[C@@H](C(=O)N[C@@H](CC(=O)O)C(=O)N2CCC[C@H]2C(=O)N[C@@H](CCCNC(=N)N)C(N)=O)NC(=O)CNC(=O)[C@H](C)NC(=O)[C@H](CC(C)C)NC(=O)[C@H](CCCNC(=N)N)NC(=O)[C@@H]2CCCN2C1=O (Ac-DSGLCMPRLAGCDPR-NH2; disulfide 5-12) |  | 2 |
| COCC[C@@H]1NC(=O)[C@H](NC(C)=O)CSSC[C@@H](C(N)=O)NC(=O)CNC(=O)[C@H](CCCNC(=N)N)NC(=O)[C@H](CC(C)C)NC(=O)[C@H](CCCNC(=N)N)NC(=O)[C@@H]2CCCN2C1=O | 0 |  |
| CC(=O)N[C@@H]1CSSC[C@@H](C(N)=O)NC(=O)CNC(=O)[C@H](CCCNC(=N)N)NC(=O)[C@H](CC(C)C)NC(=O)[C@H](CCCNC(=N)N)NC(=O)[C@@H]2CCCN2C(=O)[C@@H]2CSCN2C1=O | 0 |  |
| CSCC[C@@H]1NC(=O)[C@H](NC(C)=O)CSSC[C@@H](C(N)=O)NC(=O)CNC(=O)[C@H](CCCNC(=N)N)NC[C@H](CC(C)C)NC(=O)[C@H](CCCNC(=N)N)NC(=O)[C@@H]2CCCN2C1=O | 40 |  |
| CC(=O)N[C@@H](CC(=O)O)C(=O)N[C@@H](CO)C(=O)NCC(=O)N[C@@H](CC(C)C)C(=O)N[C@H]1CSSC[C@@H](C(=O)N[C@@H](CC(=O)O)C(=O)N2CCC[C@H]2C(=O)N[C@@H](CCCNC(=N)N)C(N)=O)NC(=O)CNC(=O)[C@H](CCCNC(=N)N)NC(=O)[C@H](CC(C)C)NC(=O)[C@H](CCCNC(=N)N)NC(=O)[C@@H]2CCCN2C(=O)[C@H](C)NC1=O (Ac-DSGLCAPRLRGCDPR-NH2; disulfide 5-12) |  | 0 |
| CSCC[C@H](NC(=O)[C@H]1CSSC[C@H](N)C(=O)NCC(=O)N[C@@H](CCCNC(=N)N)C(=O)N[C@@H](CC(C)C)C(=O)N[C@@H](CCCNC(=N)N)C(=O)N2CCC[C@H]2C(=O)N1)C(=O)NC(C)=O | 28 |  |
| CSCC[C@@H]1NC(=O)[C@@H](NC(=O)[C@H](CC(C)C)NC(=O)CNC(=O)[C@H](CO)NC(=O)[C@H](CC(=O)O)NC(C)=O)CSSC[C@@H](C(=O)N[C@@H](CC(=O)O)C(=O)N2CCC[C@H]2C(=O)N[C@@H](CCCNC(=N)N)C(N)=O)NC(=O)CNC(=O)[C@H](CCCNC(=N)N)NC(=O)[C@H](CC(C)C)NC(=O)[C@H](CCCNC(=N)N)NC(=O)[C@H](C)NC1=O (Ac-DSGLCMARLRGCDPR-NH2; disulfide 5-12) |  | 3 |
| CSCC[C@@H]1NC(=O)[C@H](NC(C)=O)CSSC[C@@H](C(N)=O)NC(=O)CNC(=O)[C@H](CCCNC(=N)N)NC(=O)[C@H](CC(C)C)NC(=O)[C@H](CCCNC(=N)N)NC[C@@H]2CCCN2C1=O | 0 |  |
| CSCC[C@@H]1NC(=O)[C@@H](NC(=O)[C@H](CC(C)C)NC(=O)CNC(=O)[C@H](CO)NC(=O)[C@H](CC(=O)O)NC(C)=O)CSSC[C@@H](C(=O)N[C@@H](CC(=O)O)C(=O)N2CCC[C@H]2C(=O)N[C@@H](CCCNC(=N)N)C(N)=O)NC(=O)CNC(=O)[C@H](CCCNC(=N)N)NC(=O)[C@H](CC(C)C)NC(=O)[C@H](C)NC(=O)[C@@H]2CCCN2C1=O (Ac-DSGLCMPALRGCDPR-NH2; disulfide 5-12) |  | 0 |
| CSCC[C@@H]1NC(=O)[C@@H](NC(=O)[C@H](CC(C)C)NC(=O)CNC(=O)[C@H](CO)NC(=O)[C@H](CC(=O)O)NC(C)=O)CSSC[C@@H](C(=O)N[C@@H](CC(=O)O)C(=O)N[C@@H](C)C(=O)N[C@@H](CCCNC(=N)N)C(N)=O)NC(=O)CNC(=O)[C@H](CCCNC(=N)N)NC(=O)[C@H](CC(C)C)NC(=O)[C@H](CCCNC(=N)N)NC(=O)[C@@H]2CCCN2C1=O (Ac-DSGLCMPRLRGCDAR-NH2; disulfide 5-12) |  | 52 |
| CSCC[C@@H]1NC(=O)[C@H](NC(C)=O)CSSC[C@@H](C(N)=O)NC(=O)CNC(=O)[C@H](CCCNC(=N)N)NC(=O)[C@H](CC(C)C)NC(=O)[C@H](CCCN)NC(=O)[C@@H]2CCCN2C1=O | 28 |  |
| CC(=O)N[C@@H]1CSSC[C@@H](C(N)=O)NC(=O)CNC(=O)[C@H](CCCNC(=N)N)NC(=O)[C@H](CC(C)C)NC(=O)[C@H](CCCNC(=N)N)NC(=O)[C@@H]2CCCN2C(=O)[C@H](Cc2cccs2)NC1=O | 0 |  |
| CSCC[C@H]1CN2CCC[C@H]2C(=O)N[C@@H](CCCNC(=N)N)C(=O)N[C@@H](CC(C)C)C(=O)N[C@@H](CCCNC(=N)N)C(=O)NCC(=O)N[C@H](C(N)=O)CSSC[C@@H](NC(C)=O)C(=O)N1 | 33 |  |
| CSCC[C@@H]1NC(=O)[C@H](NC(C)=O)CSSC[C@@H](C(N)=O)NC(=O)CNC(=O)[C@H](CCCN)NC(=O)[C@H](CC(C)C)NC(=O)[C@H](CCCN)NC(=O)[C@@H]2CCCN2C1=O | 31 |  |
| CSCC[C@@H]1NC(=O)[C@H](NC(C)=O)CSSC[C@@H](C(N)=O)NC(=O)CNC(=O)[C@H](CCCNC(=N)N)NC(=O)[C@H](CC(C)C)NC(=O)[C@H](CCCNC(=N)N)NC(=O)CN(C)C1=O | 22 |  |
| CSCC[C@@H]1NC(=O)[C@H](NC(C)=O)CSSC[C@@H](C(N)=O)NC(=O)CNC(=O)[C@H](CCCNC(=N)N)NC(=O)[C@H](CC(C)C)NC[C@H](CCCNC(=N)N)NC(=O)[C@@H]2CCCN2C1=O | 58 |  |
| CSCC[C@H](NC(=O)[C@@H]1CCCN1C(=O)[C@H]1CSSC[C@H](N)C(=O)NCC(=O)N[C@@H](CCCNC(=N)N)C(=O)N[C@@H](CC(C)C)C(=O)N[C@@H](CCCNC(=N)N)C(=O)N1)C(=O)NC(C)=O | 34 |  |
| CSCC[C@@H]1NC(=O)[C@H](NC(C)=O)CNC(=N)NC[C@@H](C(N)=O)NC(=O)CNC(=O)[C@H](CCCNC(=N)N)NC(=O)[C@H](CC(C)C)NC(=O)[C@H](CCCNC(=N)N)NC(=O)[C@@H]2CCCN2C1=O | 0 |  |
| CSCC[C@@H]1NC(=O)[C@H](NC(C)=O)CSSC[C@@H](C(N)=O)NC(=O)CNC(=O)[C@H](CCCN)NC(=O)[C@H](CC(C)C)NC(=O)[C@H](CCCNC(=N)N)NC(=O)[C@@H]2CCCN2C1=O | 0 |  |
| CSCCC1NC(=O)[C@H](NC(C)=O)CNC(=O)C[C@@H](C(N)=O)NC(=O)CNC(=O)[C@H](CCCNC(=N)N)NC(=O)[C@H](CC(C)C)NC(=O)[C@H](CCCNC(=N)N)NC(=O)[C@@H]2CCCN2C1=O (single isomer, unassigned) | 12 |  |

Results, then the compound that gave them:

| inhibition [1] [%] | inhibition [2] [%] | Compound |
| --- | --- | --- |
|  | 20 | CSCC[C@@H]1NC(=O)[C@@H](NC(=O)[C@H](CC(C)C)NC(=O)CNC(=O)[C@H](CO)NC(=O)[C@H](CC(=O)O)NC(C)=O)CSSC[C@@H](C(=O)N[C@@H](CC(=O)O)C(=O)N2CCC[C@H]2C(=O)N[C@@H](CCCNC(=N)N)C(N)=O)NC(=O)[C@H](C)NC(=O)[C@H](CCCNC(=N)N)NC(=O)[C@H](CC(C)C)NC(=O)[C@H](CCCNC(=N)N)NC(=O)[C@@H]2CCCN2C1=O (Ac-DSGLCMPRLRACDPR-NH2; disulfide 5-12) |
|  | 35 | CSCC[C@@H]1NC(=O)[C@@H](NC(=O)[C@H](CC(C)C)NC(=O)CNC(=O)[C@H](CO)NC(=O)[C@H](CC(=O)O)NC(C)=O)CSSC[C@@H](C(=O)N[C@@H](CC(=O)O)C(=O)N2CCC[C@H]2C(=O)N[C@@H](CCCNC(=N)N)C(N)=O)NC(=O)CNC(=O)[C@H](CCCNC(=N)N)NC(=O)[C@H](C)NC(=O)[C@H](CCCNC(=N)N)NC(=O)[C@@H]2CCCN2C1=O (Ac-DSGLCMPRARGCDPR-NH2; disulfide 5-12) |
| 21 |  | CSCC[C@@H]1NC(=O)[C@H](NC(C)=O)CSSC[C@@H](C(N)=O)NC(=O)CNC(=O)[C@H](CCCNC(=N)N)NC(=O)[C@H](CC(C)C)NC(=O)[C@H](CCCNC(=N)N)NC(=O)[C@@H]2c3ccccc3CCN2C1=O |
|  | 55 | CSCC[C@@H]1NC(=O)[C@@H](NC(=O)[C@H](CC(C)C)NC(=O)CNC(=O)[C@H](CO)NC(=O)[C@H](C)NC(C)=O)CSSC[C@@H](C(=O)N[C@@H](CC(=O)O)C(=O)N2CCC[C@H]2C(=O)N[C@@H](CCCNC(=N)N)C(N)=O)NC(=O)CNC(=O)[C@H](CCCNC(=N)N)NC(=O)[C@H](CC(C)C)NC(=O)[C@H](CCCNC(=N)N)NC(=O)[C@@H]2CCCN2C1=O (Ac-ASGLCMPRLRGCDPR-NH2; disulfide 5-12) |
| 54 |  | CSCC[C@@H]1NC(=O)[C@H](NC(C)=O)CSSC[C@@H](C(N)=O)NC(=O)[C@@H](C)NC(=O)[C@H](CCCNC(=N)N)NC(=O)[C@H](CC(C)C)NC(=O)[C@H](CCCNC(=N)N)NC(=O)[C@@H]2CCCN2C1=O |
|  | 0 | CSCC[C@@H]1NC(=O)[C@@H](NC(C)=O)CSC[C@@H](C(N)=O)NC(=O)[C@H](CCCNC(=N)N)NC(=O)[C@@H]2CCCN2C1=O |
| 22 |  | CSCC[C@@H]1NC(=O)[C@H](NC(C)=O)C/C=C\C[C@@H](C(N)=O)NC(=O)CNC(=O)[C@H](CCCNC(=N)N)NC(=O)[C@H](CC(C)C)NC(=O)[C@H](CCCNC(=N)N)NC(=O)[C@@H]2CCCN2C1=O |
| 0 |  | CSCC[C@@H]1NC(=O)[C@H](NC(C)=O)CSSC[C@@H](C(N)=O)NC(=O)CNC(=O)[C@H](CCCNC(=N)N)NC(=O)[C@H](CC(C)C)NC(=O)[C@H](CCCNC(=N)N)NC(=O)c2ccccc2NC1=O |
| 13 |  | CSCC[C@@H]1NC(=O)[C@H](NC(C)=O)Cc2cn(nn2)CC[C@@H](C(N)=O)NC(=O)CNC(=O)[C@H](CCCNC(=N)N)NC(=O)[C@H](CC(C)C)NC(=O)[C@H](CCCNC(=N)N)NC(=O)[C@@H]2CCCN2C1=O |
| 34 |  | CSCC[C@H](NC(=O)[C@@H]1CCCN1C(=O)[C@@H](CCCNC(=N)N)[C@H]1CSSC[C@H](N)C(=O)NCC(=O)N[C@@H](CCCNC(=N)N)C(=O)N[C@@H](CC(C)C)C(=O)N1)C(=O)NC(C)=O |
| 41 |  | CSCC[C@@H]1NC(=O)C(NC(C)=O)CSCC(C(N)=O)NC(=O)CNC(=O)[C@H](CCCNC(=N)N)NC(=O)[C@H](CC(C)C)NC(=O)[C@H](CCCNC(=N)N)NC(=O)[C@@H]2CCCN2C1=O (mixture of isomers) |
